This passage reports MIC results from ChEMBL document CHEMBL4118285, “Synthesis and antibacterial activity of novel ketolides with 11,12-quinoylalkyl side chains” (2018).

In brackets after ≈: the same amount, converted by molar mass. Some results are limits rather than exact numbers.

Common to all, as to format: functional
In test [1] the test system is Staphylococcus aureus. Put plainly: Antibacterial activity against methicillin-resistant Staphylococcus aureus 11B117 by broth microdilution method. An outline of the steps: (§1)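 MIC values were determined by broth microdilution following Clinical and Laboratory Standards Institute (CLSI) recommendations.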
Test [2] has as its system Streptococcus pneumoniae. Put plainly: Antibacterial activity against erythromycin-sensitive Streptococcus pneumoniae 11G364 by broth microdilution method. An outline of the steps:
(§2)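 MICs were determined by broth microdilution following CLSI recommendations, with clarithromycin and telithromycin run as reference antibiotics.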

Test [3] concerns Streptococcus pneumoniae. Put plainly: Antibacterial activity against erythromycin-resistant Streptococcus pneumoniae 11 J011 by broth microdilution method. The gist of the method:
as §1

Test [4] concerns Haemophilus influenzae. Put plainly: Antibacterial activity against azithromycin-sensitive Haemophilus influenzae 11P042 by broth microdilution method. An outline of the steps: as §2
Test [5] concerns Haemophilus influenzae. Put plainly: Antibacterial activity against azithromycin-resistant Haemophilus influenzae 11Q373 by broth microdilution method. An outline of the steps: as §1
Test [6] has as its system Streptococcus pyogenes. Put plainly: Antibacterial activity against erythromycin-sensitive Streptococcus pyogenes 11L264 by broth microdilution method. The gist of the method: as §2
The subject of test [7] is Staphylococcus epidermidis. Put plainly: Antibacterial activity against methicillin-sensitive Staphylococcus epidermidis 11X315 by broth microdilution method. An outline of the steps: as §1
The subject of test [8] is Staphylococcus aureus. Put plainly: Antibacterial activity against methicillin-sensitive Staphylococcus aureus 11B122 by broth microdilution method. The gist of the method:
as §2

The subject of test [9] is Streptococcus pyogenes. Put plainly: Antibacterial activity against erythromycin-resistant Streptococcus pyogenes 11 N369 by broth microdilution method. The gist of the method: as §1
The test system of test [10] is Staphylococcus epidermidis. Put plainly: Antibacterial activity against methicillin-resistant Staphylococcus epidermidis 11C176 by broth microdilution method. The gist of the method:
as §1

Test [11] deals with Escherichia coli. Put plainly: Antibacterial activity against extended spectrum beta-lactamases non-producing Escherichia coli ATCC 25922 by broth microdilution method. An outline of the steps:
as §2

Test [12] deals with Moraxella catarrhalis. Put plainly: Antibacterial activity against clarithromycin-sensitive Moraxella catarrhalis 12-1 by broth microdilution method. An outline of the steps:
as §2

In test [13] the test system is Staphylococcus epidermidis. Put plainly: Antibacterial activity against methicillin-sensitive Staphylococcus epidermidis ATCC 12228 by broth microdilution method. An outline of the steps: as §2
The test system of test [14] is Klebsiella pneumoniae. Put plainly: Antibacterial activity against extended spectrum beta-lactamases producing Klebsiella pneumoniae ATCC 700603 by broth microdilution method. An outline of the steps: as §2
Test [15] has as its system Pseudomonas aeruginosa. Put plainly: Antibacterial activity against Pseudomonas aeruginosa ATCC 27853 by broth microdilution method. The gist of the method:
as §2

Test [16] concerns Staphylococcus epidermidis. Put plainly: Antibacterial activity against methicillin-resistant Staphylococcus epidermidis 13-3 by broth microdilution method. The gist of the method:
as §1

The subject of test [17] is Streptococcus pyogenes. Put plainly: Antibacterial activity against […] Streptococcus pyogenes 12-8 by broth microdilution method. The gist of the method:
as §2

Test [18] relates to Staphylococcus aureus. Put plainly: Antibacterial activity against methicillin-sensitive Staphylococcus aureus ATCC 29213 by broth microdilution method. The gist of the method:
as §2

Test [19] relates to Moraxella catarrhalis. Put plainly: Antibacterial activity against clarithromycin-resistant Moraxella catarrhalis 12-2 by broth microdilution method. An outline of the steps: as §1
The subject of test [20] is Staphylococcus aureus. Put plainly: Antibacterial activity against methicillin-resistant Staphylococcus aureus ATCC 33591 by broth microdilution method. The gist of the method: as §1
For test [21], the system named is Streptococcus pyogenes. Put plainly: Antibacterial activity against methicillin-resistant Streptococcus pyogenes 12-1 by broth microdilution method. An outline of the steps: as §1

On to `CC[C@H]1OC(=O)[C@H](C)C(=O)[C@H](C)[C@@H](O[C@@H]2O[C@H](C)C[C@H](N(C)C)[C@H]2O)[C@](C)(OC)C[C@@H](C)C(=O)[C@H](C)[C@H]2N(CCCSc3cnc4ccccc4c3)C(=O)O[C@]12C`, for which the MIC in test [1] was greater than 64 µg/mL; in test [2], 0.008 µg/mL (≈ 0.00983 µM); in test [3], 0.125 µg/mL (≈ 0.154 µM); in test [4] it was 16 µg/mL (≈ 19.7 µM); in [5] it was 32 µg/mL (≈ 39.3 µM); in test [6], 0.016 µg/mL (≈ 0.0197 µM). Further, the MIC in test [7] came out at 0.125 µg/mL (≈ 0.154 µM); in [8], 0.125 µg/mL (≈ 0.154 µM); in [9], 0.5 µg/mL (≈ 0.614 µM); in [10], 0.125 µg/mL (≈ 0.154 µM).

As for `CC[C@H]1OC(=O)[C@H](C)[C@@H](O[C@H]2C[C@@](C)(OC)[C@@H](O)[C@H](C)O2)[C@H](C)[C@@H](O[C@@H]2O[C@H](C)C[C@H](N(C)C)[C@H]2O)[C@](C)(OC)C[C@@H](C)C(=O)[C@H](C)[C@@H](O)[C@]1(C)O` [CLARITHROMYCIN], the MIC in [1] was greater than 64 µg/mL; in [2], 0.031 µg/mL (≈ 0.0414 µM); in test [11], 16 µg/mL (≈ 21.4 µM); in [3], 64 µg/mL (≈ 85.6 µM); in [12], 0.008 µg/mL (≈ 0.0107 µM); in test [4], 8 µg/mL (≈ 10.7 µM). Also, the MIC was 0.06 µg/mL (≈ 0.0802 µM) in test [13]; 8 µg/mL (≈ 10.7 µM) in test [5]; 0.016 µg/mL (≈ 0.0214 µM) in test [6]; 128 µg/mL (≈ 171 µM) in test [14]; 128 µg/mL (≈ 171 µM) in [15]; greater than 256 µg/mL in test [16]. Besides, the MIC in [17] is 0.03 µg/mL (≈ 0.0401 µM); in [7], 0.125 µg/mL (≈ 0.167 µM); in test [8] it was 0.031 µg/mL (≈ 0.0414 µM); in test [18] it was 0.12 µg/mL (≈ 0.16 µM); in test [9] it was greater than 64 µg/mL; in test [19], greater than 256 µg/mL. For the same compound, the MIC was greater than 256 µg/mL in [20], 128 µg/mL (≈ 171 µM) in test [21] and greater than 64 µg/mL in test [10].

As to `CC[C@H]1OC(=O)[C@H](C)C(=O)[C@H](C)[C@@H](O[C@@H]2O[C@H](C)C[C@H](N(C)C)[C@H]2O)[C@](C)(OC)C[C@@H](C)C(=O)[C@H](C)[C@H]2N(CCCCn3cnc(-c4cccnc4)c3)C(=O)O[C@]12C` [TELITHROMYCIN], the MIC in test [1] is greater than 64 µg/mL; in test [2] it was 0.016 µg/mL (≈ 0.0197 µM); in [11], 8 µg/mL (≈ 9.85 µM); in test [3], 0.031 µg/mL (≈ 0.0382 µM); in test [12] it was 0.125 µg/mL (≈ 0.154 µM); in test [4], 1 µg/mL (≈ 1.23 µM). In addition, the MIC in test [13] was 0.015 µg/mL (≈ 0.0185 µM); in test [5], 4 µg/mL (≈ 4.93 µM); in test [6], 0.008 µg/mL (≈ 0.00985 µM); in [14], 64 µg/mL (≈ 78.8 µM); in test [15] it was 32 µg/mL (≈ 39.4 µM); in [16], greater than 256 µg/mL. Further, the MIC in test [17] is 0.03 µg/mL (≈ 0.0369 µM); in test [7], 0.062 µg/mL (≈ 0.0764 µM); in test [8], 0.062 µg/mL (≈ 0.0764 µM); in [18] it was 0.015 µg/mL (≈ 0.0185 µM); in test [9], 0.125 µg/mL (≈ 0.154 µM); in test [19], greater than 256 µg/mL. Further, the MIC in test [20] is greater than 256 µg/mL; in [21] it was greater than 256 µg/mL; in test [10], 0.031 µg/mL (≈ 0.0382 µM).
